# Screening results: PubChem BioAssay, several laboratories
# Rows were chosen to be rich in hits. Some 2.4% of all compounds tested hit in one or more screens of this group.
# PRMT1 inh – PRMT1 methyltransferase inhibitors, primary screen, biochemical, fluorescence polarization | recombinant PRMT1, activity-based probe fluorescence polarization | inhibition, % at 2.79 µM | AID 652257, 2013 | Protein arginine N-methyltransferase 1 (Homo sapiens), Q99873 | actives 1.3% (n = 370,000);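 active = inhibition above about 21% made by adding two undisclosed values, limit read from the data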
# HTRA1 inh – HTRA1 serine protease inhibitors, primary screen, biochemical, fluorescence polarization, HTS; AID 504803, 2011; Q92743; recombinant HTRA1, FP-rhodamine activity-based probe; actives 0.5% (n = 340,000); inhibition, % at 5.96 µM; in the data active = inhibition above about 36%;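 also: 0% = enzyme with DMSO and 100% = wells lacking enzyme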
# ABHD4 inh – ABHD4 inhibitors, primary screen, biochemical, fluorescence polarization, mouse. AID 720543, 2013. inhibition, % at 8.92 µM. actives 0.54% (n = 370,000). purified mABHD4, FP-Rh probe fluorescence polarization;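 active = inhibition exceeding the mean over every tested compound plus 3 SD, cut at about 30% in these data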;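 also: 0% = plate median of compound wells and 100% = S159A mutant with DMSO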
# Target sequence (Q8VD66 whole entry, looked up): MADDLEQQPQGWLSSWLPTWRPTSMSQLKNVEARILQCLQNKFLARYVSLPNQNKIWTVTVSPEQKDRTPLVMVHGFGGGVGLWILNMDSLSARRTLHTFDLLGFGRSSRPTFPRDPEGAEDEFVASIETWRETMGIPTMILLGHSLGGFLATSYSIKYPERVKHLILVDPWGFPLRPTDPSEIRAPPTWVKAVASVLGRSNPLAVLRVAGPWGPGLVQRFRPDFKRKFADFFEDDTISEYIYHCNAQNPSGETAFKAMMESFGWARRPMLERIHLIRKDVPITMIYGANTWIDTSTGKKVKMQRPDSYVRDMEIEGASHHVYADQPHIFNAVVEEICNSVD
#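 System: mouse ABHD4 enzyme, wild type / Medium: HEPES pH 7.0, NaCl, Pluronic buffer / Reagent: FP-Rh activity-based fluorescent probe / Control set: S159A mutant high control, sample median low control / Detection: fluorescence polarization with parallel and perpendicular emission, 525/598 nm / Schedule: 45 min + 60 min at 25 °C / Compound dosing: 8.92 µM, single dose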
# SIAE inh – human SIAE inhibitors, primary screen, biochemical, fluorescence polarization, FP-Rh probe, 1536-well HTS | SIAE FP-Rh probe binding | inhibition, % at 9.66 µM | actives 0.69% (n = 370,000) | Sialate O-acetylesterase (Homo sapiens), Q9HAT2 | AID 1053197, 2014;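 active = inhibition above a cutoff: mean of compounds within the control limits plus 3 SD of those, cut at about 17% in these data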;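 also: 0% = plate median of compound wells and 100% = probe without SIAE protein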
# GASC-1 inh – inhibitors of GASC-1 histone demethylase, primary screen, biochemical, fluorescence, DELFIA europium. inhibition, % at 2.35 µM. actives 0.069% (n = 330,000). Lysine-specific demethylase 4C (Homo sapiens), Q9H3R0. GST-JMJD2C(1-420) H3K9me3 demethylation;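 active = more than half of a compound's replicate wells show inhibition beyond 50%, single wells judged on their own value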;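 also: signal counts dimethyl H3K9 product captured on neutravidin plate; 0% = median of DMSO wells and 100% = 0.3 times that DMSO median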
# PRMT1 inh conf – PRMT1 methyltransferase inhibitors, confirmation, biochemical, fluorescence polarization, triplicate | shares compounds with PRMT1 inh | recombinant His-PRMT1, activity-based probe fluorescence polarization | inhibition, % at 2.79 µM | actives 42% (n = 3,300) | AID 687036, 2013;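 active = mean inhibition across replicates above the hit cutoff derived for the earlier primary screen, cut at about 22% in these data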
# The depositor's hits bear a star; ? = inconclusive; · = not tested or not shown.
SMILES,PRMT1 inh,HTRA1 inh,ABHD4 inh,SIAE inh,GASC-1 inh,PRMT1 inh conf
CCOC1CCCc2oc(-c3ccsc3)c(-c3cnc(OC)nc3)c21 (stereo not drawn),3,·,5,2,·,·
COc1ccc(CCNC2CC(=O)N(C)C2=O)cc1OC (stereo not drawn),6,-7,8,-2,0,·
O=C(NCCN1CCC(n2c(=O)[nH]c3ccccc32)CC1)c1ccc(F)c(F)c1,2,·,8,-4,·,·
CC(C)(C)c1ccc(C(=O)Nc2ccc(Cl)cc2)cc1,2,-5,7,-1,-12,·
COc1cccc(-c2cc3nc(-c4ccco4)cc(N4CCN(C(C)=O)CC4)n3n2)c1,50*,·,-3,-16,·,16
O=C1CC(N2CCC(C(=O)N3CCCCC3)CC2)C(=O)N1 (stereo not drawn),62*,1,-5,3,4,7
COc1ccc(-c2nc3cc(C)ccn3c2NC(=O)c2ccccc2OC)cc1,-3,-3,3,-1,5,·
COC(=O)C1=C2SC(C)C(=O)N2C(N)=C(C#N)C1c1cc(OC)c(OC)c(OC)c1 (stereo not drawn),31*,4,-9,-1,2,6
CSc1nnc(N2C(=O)C(O)=C(C(=O)c3ccco3)C2c2ccc(F)cc2)s1 (stereo not drawn),43*,-1,-6,-3,?,11
CCOC(=O)c1csc(NC(=O)C2CCCN(S(=O)(=O)c3cc(OC)ccc3OC)C2)n1 (stereo not drawn),3,·,-9,3,·,·
COC(=O)[C@H](CC(C)C)N(CCCc1cn(Cc2ccc(C)cc2)nn1)S(=O)(=O)c1ccc(F)cc1Br,-1,·,0,-4,·,·
O=C(CSC1=NCCN1)C1COc2ccccc2O1 (stereo not drawn),34*,-7,0,0,7,42*
COc1ccc(N/C=C2/Sc3ccccc3NC2=O)cc1,33*,9,5,6,5,30*
COc1ccc(OC)c(NC(=O)CSc2ccc(-c3ccco3)nn2)c1,17,-3,5,11,1,·
CCc1c(O)nc(SCC(=O)Nc2ccc(OC)cc2)n(C2CCCCC2)c1=O,12,-6,3,6,7,·
COc1ccc(N2C(=O)CC(n3cnc4ccccc43)C2=O)cc1 (stereo not drawn),5,-4,0,-1,-6,·
COc1ccc(N2C(=O)CC(N3CCC(c4nc5ccccc5[nH]4)CC3)C2=O)cc1 (stereo not drawn),54*,1,5,-5,7,-5
O=C(CSc1ccc(-c2ccco2)nn1)c1ccccc1,28*,5,19,10,-4,10
CC(C)C(=O)N1CC[C@H]2[C@H](CCCN2Cc2ccccc2)C1,2,·,-1,4,·,·
Cn1sc2ccccc2c1=O,71*,2,13,11,·,77*
COC(=O)CSc1nnc(-c2cc(-c3ccccc3)n[nH]2)n1N,9,·,1,-3,·,·
Nc1nnc(SC2CC(=O)N(c3ccccc3)C2=O)s1 (stereo not drawn),75*,-1,5,2,57*,73*
Cc1ccc(N2C(=O)/C(=C\c3ccco3)SC2=S)cc1,9,22,16,2,5,·
CCOC(=O)CC(=O)CSc1ncnc2c1nnn2-c1ccccc1,64*,-2,13,1,34,92*
COc1ccc(NC2CC(=O)N(C(C)C)C2=O)cc1 (stereo not drawn),2,11,5,2,-2,·
Cc1cccc(NC(=O)CN2C(=O)N/C(=C\c3ccc(-c4cccc(C(=O)O)c4)o3)C2=O)c1,27*,-14,6,2,0,11
